Tests used:
Type in all cases: functional
T47D [1] = assay: Estrogenic activity in human T47D cells assessed as drug level causing stimulation of cell proliferation equivalent to 10 pM estradiol after 96 hrs by alamar blue assay
In short: (§1)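 Cells seeded at 10^4 per well in phenol red-free RPMI with 5% DCC-treated FBS. Compounds added in DMSO (vehicle control 1% DMSO) for 96 h at 37 °C, 5% CO2, with serial estradiol dilutions run alongside. Alamar Blue for 3 h, fluorescence ex 530/em 590 nm. Estradiol-equivalent concentration fitted by linear regression from at least five concentrations in quadruplicate.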

MCF7 [2] = assay: Estrogenic activity in human MCF7 cells assessed as drug level causing stimulation of cell proliferation equivalent to 100 pM estradiol after 96 hrs by alamar blue assay; in short: as §1
T47D [3] = assay: Estrogenic activity in human T47D cells assessed as drug level causing stimulation of cell proliferation equivalent to 100 pM estradiol after 96 hrs by alamar blue assay; in short: as §1
MCF7 [4] = assay: Estrogenic activity in human MCF7 cells assessed as drug level causing stimulation of cell proliferation equivalent to 10 pM estradiol after 96 hrs by alamar blue assay; in short: as §1
MCF7 [5] = assay: Estrogenic activity in luciferase transfected human MCF7 cells assessed as drug level causing stimulation of cell proliferation equivalent to 10 pM estradiol by luciferase reporter gene assay
In short: (§2)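 Reporter assay in MCF-7 or T47D cells transiently transfected with luciferase. Compounds tested from 0.01 to 10 µM. Luciferase induction is expressed as the compound concentration equivalent to the 10 or 100 pM estradiol response. Values come from linear regression over at least five concentrations in quadruplicate.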

MCF7 [6] = assay: Estrogenic activity in luciferase transfected human MCF7 cells assessed as drug level causing stimulation of cell proliferation equivalent to 100 pM estradiol by luciferase reporter gene assay; in short: as §2
T47D [7] = assay: Estrogenic activity in luciferase transfected human T47D cells assessed as drug level causing stimulation of cell proliferation equivalent to 10 pM estradiol by luciferase reporter gene assay; in short: as §2
T47D [8] = assay: Estrogenic activity in luciferase transfected human T47D cells assessed as drug level causing stimulation of cell proliferation equivalent to 100 pM estradiol by luciferase reporter gene assay; in short: as §2

Compound `COc1ccc(-c2coc3cc(O)ccc3c2=O)cc1O` [CALYCOSIN] has an Activity (T47D [1]) of 4.1 µM, an Activity (MCF7 [2]) greater than 100 µM and an Activity (T47D [3]) greater than 100 µM. It also gave an Activity (MCF7 [4]) greater than 100 µM, an Activity (MCF7 [5]) of 0.6 µM and an Activity (MCF7 [6]) of 4.7 µM. The Activity (T47D [7]) was 8.8 µM and the Activity (T47D [8]) was greater than 100 µM.
Work on `COc1c(C/C=C/c2ccccc2)ccc(O)c1O` [HYDROXYOBUSTYRENE] yielded an Activity (T47D [1]) of 5.1 µM, an Activity (MCF7 [2]) greater than 100 µM and an Activity (T47D [3]) greater than 100 µM. It also gave an Activity (MCF7 [4]) greater than 100 µM, an Activity (MCF7 [5]) greater than 100 µM and an Activity (MCF7 [6]) greater than 100 µM. The Activity (T47D [7]) was greater than 100 µM and the Activity (T47D [8]) was greater than 100 µM.
`COc1ccc(C2COc3cc(O)ccc3C2=O)c(O)c1` (configuration not stated) showed an Activity (T47D [1]) of 1.5 µM, an Activity (MCF7 [2]) of 45.3 µM and an Activity (T47D [3]) of 33.7 µM. The Activity (MCF7 [4]) was 5.7 µM, the Activity (MCF7 [5]) was greater than 100 µM and the Activity (MCF7 [6]) was greater than 100 µM. The Activity (T47D [7]) was 7.3 µM and the Activity (T47D [8]) was greater than 100 µM.
`COc1ccc([C@H]2COc3cc(O)ccc3C2=O)c(OC)c1O` gave an Activity (T47D [1]) of 2.1 µM, an Activity (MCF7 [2]) of 9.4 µM and an Activity (T47D [3]) of 8.9 µM. It also gave an Activity (MCF7 [4]) of 2.1 µM, an Activity (MCF7 [5]) greater than 100 µM and an Activity (MCF7 [6]) greater than 100 µM. The Activity (T47D [7]) was 0.6 µM and the Activity (T47D [8]) was greater than 100 µM.
For `COC1=CC(=O)C(c2coc3cc(O)ccc3c2=O)=CC1=O` [BOWDICHIONE], the Activity (T47D [1]) was greater than 100 µM, the Activity (MCF7 [2]) was 1.4 µM and the Activity (T47D [3]) was greater than 100 µM. It also gave an Activity (MCF7 [4]) of 0.01 µM, an Activity (MCF7 [5]) of 0.7 µM and an Activity (MCF7 [6]) of 0.9 µM. It also gave an Activity (T47D [7]) greater than 100 µM and an Activity (T47D [8]) greater than 100 µM.
`O=C1C[C@@H](c2ccc(O)cc2)Oc2cc(O)cc(O)c21` [NARINGENIN] showed an Activity (T47D [1]) of 0.09 µM, an Activity (MCF7 [2]) of 0.7 µM and an Activity (T47D [3]) of 1.6 µM. It also gave an Activity (MCF7 [4]) of 0.2 µM, an Activity (MCF7 [5]) of 1.7 µM and an Activity (MCF7 [6]) of 2.6 µM. It also gave an Activity (T47D [7]) of 0.01 µM and an Activity (T47D [8]) of 5.8 µM.
With `COc1cc(OC)c(-c2coc3cc(O)cc(O)c3c2=O)cc1OC` the Activity (T47D [1]) was 0.1 µM, the Activity (MCF7 [2]) was greater than 100 µM and the Activity (T47D [3]) was greater than 100 µM. For the same compound, the Activity (MCF7 [4]) was greater than 100 µM, the Activity (MCF7 [5]) was 5.4 µM and the Activity (MCF7 [6]) was 7.8 µM. The Activity (T47D [7]) was 6.3 µM and the Activity (T47D [8]) was greater than 100 µM.
For `COc1ccc(-c2coc3cc(O)cc(O)c3c2=O)c(OC)c1O` [KHRINONE C], the Activity (T47D [1]) was 0.2 µM, the Activity (MCF7 [2]) was 93.3 µM and the Activity (T47D [3]) was 8.6 µM. It also gave an Activity (MCF7 [4]) of 4.5 µM, an Activity (MCF7 [5]) greater than 100 µM and an Activity (MCF7 [6]) greater than 100 µM. The Activity (T47D [7]) was 0.2 µM and the Activity (T47D [8]) was 2 µM.
`COc1cc([C@H]2Oc3cc(O)ccc3C(=O)[C@@H]2O)ccc1O` [ERYCIBENIN D] showed an Activity (T47D [1]) of 5.7 µM, an Activity (MCF7 [2]) greater than 100 µM and an Activity (T47D [3]) greater than 100 µM. It also gave an Activity (MCF7 [4]) greater than 100 µM, an Activity (MCF7 [5]) greater than 100 µM and an Activity (MCF7 [6]) greater than 100 µM. For the same compound, the Activity (T47D [7]) was 0.3 µM and the Activity (T47D [8]) was greater than 100 µM.
For `COc1cc2c(cc1-c1coc3cc(O)cc(O)c3c1=O)OCO2` [KHRINONE D], the Activity (T47D [1]) was 0.01 µM, the Activity (MCF7 [2]) was 4.2 µM and the Activity (T47D [3]) was greater than 100 µM. The Activity (MCF7 [4]) was 1.8 µM, the Activity (MCF7 [5]) was 0.01 µM and the Activity (MCF7 [6]) was 0.6 µM. The Activity (T47D [7]) was 5.3 µM and the Activity (T47D [8]) was greater than 100 µM.
For `COc1cc(-c2coc3cc(O)ccc3c2=O)ccc1O`, the Activity (T47D [1]) was greater than 100 µM, the Activity (MCF7 [2]) was greater than 100 µM and the Activity (T47D [3]) was greater than 100 µM. For the same compound, the Activity (MCF7 [4]) was 4.7 µM, the Activity (MCF7 [5]) was 1.1 µM and the Activity (MCF7 [6]) was 2.2 µM. For the same compound, the Activity (T47D [7]) was 1.2 µM and the Activity (T47D [8]) was 5.8 µM.
For `COc1ccc(-c2coc3cc(O)cc(O)c3c2=O)c(OC)c1`, the Activity (T47D [1]) was 0.4 µM, the Activity (MCF7 [2]) was 19.6 µM and the Activity (T47D [3]) was greater than 100 µM. It also gave an Activity (MCF7 [4]) of 3.2 µM, an Activity (MCF7 [5]) greater than 100 µM and an Activity (MCF7 [6]) greater than 100 µM. The Activity (T47D [7]) was 1.8 µM and the Activity (T47D [8]) was 3.1 µM.
Work on `COc1cc(O)c(-c2coc3cc(O)ccc3c2=O)cc1O` [KHRINONE A] yielded an Activity (T47D [1]) greater than 100 µM, an Activity (MCF7 [2]) greater than 100 µM and an Activity (T47D [3]) greater than 100 µM. For the same compound, the Activity (MCF7 [4]) was greater than 100 µM, the Activity (MCF7 [5]) was greater than 100 µM and the Activity (MCF7 [6]) was greater than 100 µM. The Activity (T47D [7]) was 5.6 µM and the Activity (T47D [8]) was 8.4 µM.
In the case of `O=C(/C=C/c1ccc(O)cc1)c1ccc(O)cc1O` [ISOLIQUIRITIGENIN], the Activity (T47D [1]) is reported as 1 µM, the Activity (MCF7 [2]) is reported as 4 µM and the Activity (T47D [3]) is reported as greater than 100 µM. It also gave an Activity (MCF7 [4]) of 1.1 µM, an Activity (MCF7 [5]) of 0.01 µM and an Activity (MCF7 [6]) greater than 100 µM. The Activity (T47D [7]) was greater than 100 µM and the Activity (T47D [8]) was greater than 100 µM.
